Assay results from different studies.
Compare with care: the assays were run in different laboratories.
Target: Voltage-gated inwardly rectifying potassium channel KCNH2 (KCNH2, Homo sapiens, UniProt Q12809)

SMILES	assay	test system	setting	quantity	value
CCN(Cc1ccccc1C(F)(F)F)C(=O)C1CCN(S(=O)(=O)c2ccc3[nH]ncc3c2)CC1	ligand displacement, radioligand		10 µM	inhibition	18%
CCN(CC)CCNC(=O)C1CCN(c2ccc3nnc(-c4cccc(C)c4)n3n2)CC1	ion current, inhibitor, patch clamp	HEK293	10 µM	inhibition	58%
Ic1cccc2cnccc12	ligand displacement, radioligand		10 µM	inhibition	31%
Cc1nc2cnc(N)c(C#Cc3cncc(C(=O)Nc4ccc(CN5CCN(C)CC5)c(C(F)(F)F)c4)c3)c2nc1C	ion current, inhibitor			IC50	2.4 µM
CNC(=O)[C@@]12C[C@@H]1[C@@H](n1cnc3c(NCCc4ccc(O)c(OC)c4)nc(C#Cc4ccc(Br)s4)nc31)[C@H](O)[C@@H]2O	ion current, inhibitor		10 µM	inhibition	> 50%
O=C(Cc1ccc(F)c(C(F)F)c1)N1CCN(c2ccc3nncn3n2)CC1	ligand displacement, radioligand		30 µM	inhibition	38%
COc1ncc(C)c(-c2ccc3c(c2)[nH]c(=O)c2cnn([C@H]4CCOC4)c23)c1C	ion current, inhibitor			IC50	4 µM
O=C(Cc1ccc(F)c(CF)c1)N1CCN(c2ccc3nncn3n2)CC1	ligand displacement, radioligand		30 µM	inhibition	23%
CCc1cc(O)ccc1-c1ccc2c(-c3nc4c([nH]3)CN(C(C)C)[C@H](C(=O)N3CC(N(C)C)C3)C4)n[nH]c2c1	ion current, inhibitor		13 µM	inhibition	< 5%
CNC(=O)[C@@]12C[C@@H]1[C@@H](n1cnc3c(NCCc4ccc(OC)c(OC)c4)nc(C#Cc4ccc(Cl)s4)nc31)[C@H](O)[C@@H]2O	ion current, inhibitor		10 µM	inhibition	> 50%
N=c1n(CCN2CCCCC2)c2ccccc2n1CC(O)c1cccc(Br)c1 (centres unmarked)	ion current, inhibitor, patch clamp	HEK293	10 µM	inhibition	99%
